Drawing on ChEMBL document CHEMBL5346942, “Identification and analysis of small molecule inhibitors of FosB from Staphylococcus aureus” (RSC Med Chem, 2023), this text covers MIC, Activity and Ki for nine molecules.

Usually MIC stands for the lowest concentration found to suppress growth. The term Ki denotes a dissociation constant, usually derived from enzyme kinetics or from competition with a known ligand.

Each structure is given as a SMILES string. Values after ≈ are worked out from the molar mass of the structure shown.

The test system of data set [1] is Staphylococcus aureus. As to the kind of experiment: Antibacterial activity against Staphylococcus aureus JE2 harboring […] assessed as reduction in bacterial growth incubated overnight by double dilution method. Type of data set: functional. The essentials: (§1)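 S. aureus JE2 grown overnight at 37 °C on Mueller–Hinton agar; colonies suspended in MH broth to OD600 ~0.5, diluted 1:1000 and added to serial twofold dilutions of compound (water stocks 10 mg/mL). Incubated overnight at 37 °C; MIC read visually as the well with no growth. Sterile and growth control wells included. For combinations, fosfomycin diluted along one plate axis and inhibitor along the other, before the inoculum was added.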

Another data set concerns HepG2. As to the kind of experiment: Cytotoxicity against human HepG2 cells assessed as reduction in cell viability at 64 ug/ml incubated for 24 hrs by resazurin dye based fluorescence analysis. It is filed as toxicity. The settings on record: hepg2, 24 h, dose 64 µg/ml. The essentials: (§2)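 HEK-293 or HepG2 cells grown in DMEM with 10% FBS and 1% penicillin/streptomycin at 37 °C, 5% CO2. Positive control was 1% Triton X-100. Viability read by resazurin (2 mM stock) added for 24 h, measuring resorufin fluorescence.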
In general terms: Alamar Blue is a resazurin reagent that responds to reducing activity.

Data set [2] concerns Staphylococcus aureus. As to the kind of experiment: Antibacterial activity against Staphylococcus aureus harboring FosB. It is filed as functional. A digest of the protocol:
as §1

The next data set deals with HEK293. As to the kind of experiment: Cytotoxicity against HEK293 cells assessed as reduction in cell viability at 64 ug/ml incubated for 24 hrs by resazurin dye based fluorescence analysis. It is filed as toxicity. The settings on record: human, hek293, 24 h, dose 64 µg/ml. A digest of the protocol:
as §2

Data set [3] concerns Staphylococcus aureus. Kind of data set: Antibacterial activity against Staphylococcus aureus lacking FosB. Type of data set: functional.
Data set [4] concerns Staphylococcus aureus. As to the kind of experiment: Antibacterial activity against Staphylococcus aureus JE2 harboring […] assessed as fosfomycin MIC at 128 ug/ml incubated overnight by double dilution method. It is filed as functional. Particulars: dose 128 µg/ml. A digest of the protocol: as §1
The subject of data set [5] is Staphylococcus aureus. As to the kind of experiment: Antibacterial activity against Staphylococcus aureus JE2 harboring […] assessed as reduction in bacterial growth incubated overnight in presence of fosfomycin by double dilution method. Type of data set: functional. A digest of the protocol:
as §1

Data set [6] concerns the target T1, Metallothiol transferase FosB (Staphylococcus aureus, UniProt Q5HDM4). Kind of data set: Inhibition of Staphylococcus aureus FosB using L-cysteine as substrate assessed as inhibition constant for initial binding event by absorbance based DTNB assay.
In data set [7] the target is T1, Metallothiol transferase FosB. As to the kind of experiment: Competitive inhibition of Staphylococcus aureus FosB using L-cysteine as substrate assessed as inhibition constant for initial binding event by absorbance based DTNB assay.
The target is the same in data set [8]. As to the kind of experiment: Parabolic competitive inhibition of Staphylococcus aureus FosB using L-cysteine as substrate assessed as inhibition constant for initial binding event by absorbance based DTNB assay. The essentials: (§3)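 FosB from S. aureus, steady-state Michaelis–Menten kinetics with L-cysteine as the thiol co-substrate (instead of BSH) and varied fosfomycin. Rates read by absorbance-based DTNB assay at several fixed inhibitor concentrations. Initial velocities globally fit to a parabolic competitive model (two inhibitor molecules bind). Ki1 is the first binding event, Ki2 the second.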

Data set [9] shares this target. Kind of data set: Parabolic competitive inhibition of Staphylococcus aureus FosB using L-cysteine as substrate assessed as inhibition constant for second binding event by absorbance based DTNB assay. A digest of the protocol:
as §3

T1 sequence (Q5HDM4 whole entry): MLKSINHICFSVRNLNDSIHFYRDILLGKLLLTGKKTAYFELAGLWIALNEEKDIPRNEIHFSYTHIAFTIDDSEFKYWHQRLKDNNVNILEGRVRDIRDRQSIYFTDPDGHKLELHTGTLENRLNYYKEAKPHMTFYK

Turning to `C[C@@H]1O[C@@H]1P(=O)(O)O` [FOSFOMYCIN], the MIC was above 128 µg/mL with Staphylococcus aureus [1], 64 µg/mL (≈ 464 µM) against Staphylococcus aureus [2] and 0.5 µg/mL (≈ 3.62 µM) in the data set with Staphylococcus aureus [3]. Besides, the Activity result with HepG2 and in the data set on HEK293 was “Non-Toxic” each time.
Consider `CC(C)[C@H](O)P(=O)(O)O`, for which the results for the MIC in the data set with Staphylococcus aureus [4], in the data set on Staphylococcus aureus [5] and in the data set on Staphylococcus aureus [1] were 8 µg/mL, above 128 µg/mL and above 128 µg/mL, respectively. In addition, the Activity result in the data set with HepG2 and in the data set on HEK293 was “Non-Toxic” throughout. In [6], the Ki was 3580 µM.
Regarding `C[C@@H](C(=O)O)P(=O)(O)O`, the MIC was 8 µg/mL with Staphylococcus aureus [4], above 128 µg/mL in the data set with Staphylococcus aureus [5] and above 128 µg/mL in the data set with Staphylococcus aureus [1]. The inhibitory constant (Ki) in data set [7] turned out to be 430 µM. Moreover, the Activity result in the data set on HepG2 and in the data set on HEK293 was “Non-Toxic” each time.
Consider `C[C@H](CO)P(=O)(O)O`, for which the MIC in the data set on Staphylococcus aureus [4] is 8 µg/mL; with Staphylococcus aureus [5], above 128 µg/mL; with Staphylococcus aureus [1], above 128 µg/mL. The Activity result in the data set on HepG2 and with HEK293 was “Non-Toxic” in each case. Besides, the Ki in data set [6] came to 5290 µM.
Turning to `O=C(O)CP(=O)(O)O` [FOSFONET], the MIC in the data set with Staphylococcus aureus [4] was 8 µg/mL; with Staphylococcus aureus [5], above 128 µg/mL; in the data set with Staphylococcus aureus [1], above 128 µg/mL. For the same molecule, the Activity result with HepG2 and with HEK293 was “Non-Toxic” throughout. In addition, the Ki in data set [8] amounted to 900 µM; in data set [9] it was 210 µM.
With `CC(C(=O)O)C(=O)O` [METHYLMALONIC ACID], the Activity entry in the data set with HepG2 and in the data set with HEK293 was “Non-Toxic” each time.
For the molecule `O=C(O)CCP(=O)(O)O`, the Activity result with HepG2 and with HEK293 was “Non-Toxic” each time.
As to `CC[C@@H](O)P(=O)(O)O`, the MIC in the data set on Staphylococcus aureus [4] was 8 µg/mL; with Staphylococcus aureus [5], above 128 µg/mL. In addition, the Activity entry in the data set on HepG2 and in the data set with HEK293 was “Non-Toxic” throughout. In addition, the Ki in [6] turned out to be 1570 µM.
On to `O=P(O)(O)CCP(=O)(O)O`, for which the Activity entry in the data set with HepG2 and in the data set on HEK293 was “Non-Toxic” in each case.
